Source: ChEMBL document CHEMBL4145481, “Synthesis and biological evaluation of novel bavachinin analogs as anticancer agents” (Eur J Med Chem, 2018)

Legend:
MCF7 [1] = experiment: Cytotoxicity against human MCF7 cells assessed as growth inhibition at 50 uM after 48 hrs by SRB assay relative to control; type: functional; conditions: MCF7, 48 h, read-out: GI
Summary of the method: (§1)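 SRB growth-inhibition run in RPMI-1640/10% FBS at 37°C, 5% CO₂. Cell lines were seeded (PC-3 7000, MCF-7 8000, A549 7500, HCT-116 7000/well) and attached 24 h. The treatment series included 50 μM, with 48 h exposure. Cells were cold-TCA fixed and stained with 0.4% SRB. Dye was solubilized in 10 mM Tris pH 10.4 and read at 540 nm against untreated control.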

PC-3 [2] = experiment: Cytotoxicity against human PC3 cells assessed as growth inhibition at 50 uM after 48 hrs by SRB assay relative to control; type: functional; conditions: PC-3, 48 h, read-out: GI; summary of the method: as §1
HCT-116 [3] = experiment: Cytotoxicity against human HCT116 cells assessed as growth inhibition at 50 uM after 48 hrs by SRB assay relative to control; type: functional; conditions: HCT-116, 48 h, read-out: GI; summary of the method: as §1
A549 [4] = experiment: Cytotoxicity against human A549 cells assessed as growth inhibition at 50 uM after 48 hrs by SRB assay relative to control; type: functional; conditions: A549, 48 h, read-out: GI; summary of the method: as §1
HCT-116 [5] = experiment: Cytotoxicity against human HCT116 cells assessed as growth inhibition after 48 hrs by SRB assay; type: functional, cell-based; conditions: HCT-116, 48 h
Summary of the method: (§2)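 Cells were grown in RPMI-1640 with 10% FBS and penicillin/streptomycin at 37°C, 5% CO₂. Seeding was PC-3 7000, MCF-7 8000, A549 7500 and HCT-116 7000 cells/well, with 24 h attachment. Cells were exposed to 1, 5, 10, 30 and 50 μM for 48 h, with a 5-fluorouracil reference. Cells were TCA-fixed (1 h, 4°C) and stained with 0.4% SRB. Bound dye was dissolved in 10 mM Tris pH 10.4 and read at 540 nm. IC50 came from the concentration-response.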

A549 [6] = experiment: Cytotoxicity against human A549 cells assessed as growth inhibition after 48 hrs by SRB assay; type: functional, cell-based; conditions: A549, 48 h; summary of the method: as §2
MCF7 [7] = experiment: Cytotoxicity against human MCF7 cells assessed as growth inhibition after 48 hrs by SRB assay; type: functional, cell-based; conditions: MCF7, 48 h; summary of the method: as §2
PC-3 [8] = experiment: Cytotoxicity against human PC3 cells assessed as growth inhibition after 48 hrs by SRB assay; type: functional, cell-based; conditions: PC-3, 48 h; summary of the method: as §2
[9] = biological target: T1, Peroxisome proliferator-activated receptor gamma (Mus musculus, UniProt P37238); experiment: Agonist activity at mouse PPARgamma expressed in 293T cells by dual luciferase reporter gene assay; type: cell-based
T1 sequence (P37238 whole entry): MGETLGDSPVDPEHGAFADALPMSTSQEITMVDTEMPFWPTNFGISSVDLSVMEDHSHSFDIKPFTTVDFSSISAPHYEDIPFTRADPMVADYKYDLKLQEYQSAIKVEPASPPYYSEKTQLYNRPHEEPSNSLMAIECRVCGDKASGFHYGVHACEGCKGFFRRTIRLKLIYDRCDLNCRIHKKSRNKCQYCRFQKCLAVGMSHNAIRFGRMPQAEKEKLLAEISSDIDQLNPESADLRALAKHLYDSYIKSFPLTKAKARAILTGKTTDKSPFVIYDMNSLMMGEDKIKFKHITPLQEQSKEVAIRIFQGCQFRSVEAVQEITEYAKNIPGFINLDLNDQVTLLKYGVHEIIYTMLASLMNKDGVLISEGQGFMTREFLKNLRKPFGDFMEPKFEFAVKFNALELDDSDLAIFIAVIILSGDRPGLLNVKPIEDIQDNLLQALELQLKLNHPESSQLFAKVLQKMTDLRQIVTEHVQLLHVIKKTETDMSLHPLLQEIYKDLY

SMILES	inhibition of growth at 50 µM (MCF7 [1])	inhibition of growth at 50 µM (PC-3 [2])	inhibition of growth at 50 µM (HCT-116 [3])	inhibition of growth at 50 µM (A549 [4])	IC50 (HCT-116 [5])	IC50 (A549 [6])	IC50 (MCF7 [7])	IC50 (PC-3 [8])	EC50 [9]
COc1cc2c(cc1CC=C(C)C)C(=O)C[C@@H](c1ccc(Oc3ccc(F)cc3)cc1)O2	37%	19%	29%	27%					
COc1ccc([C@@H]2C/C(=N/OCc3cn(-c4cc(OC)c(OC)c(OC)c4)nn3)c3cc(CC=C(C)C)c(OC)cc3O2)cc1	45%	36%	29%	28%					
COc1ccc([C@@H]2C/C(=N/OCc3cn(-c4ccc(O)cc4)nn3)c3cc(CC=C(C)C)c(OC)cc3O2)cc1	63%	64%	65%	52%					
COc1ccc([C@@H]2C/C(=N/OCc3cn(-c4ccc(NC(C)=O)cc4)nn3)c3cc(CC=C(C)C)c(OC)cc3O2)cc1	0%	2%	6%	19%					
COc1ccc([C@@H]2C/C(=N/OCc3cn(-c4ccc(NC(=O)c5ccccc5)cc4)nn3)c3cc(CC=C(C)C)c(OC)cc3O2)cc1	4%	22%	8%	31%					
COc1cc2c(cc1CCC(C)C)C(=O)C[C@@H](c1ccc(O)cc1)O2	81%	78%	77%	75%	34.3 µM	30.5 µM	34.5 µM	36.3 µM	
COc1cc2c(cc1CC=C(C)C)C(=O)C[C@@H](c1ccc(Oc3ccc(Br)cc3)cc1)O2	68%	55%	76%	72%					
COc1cc2c(cc1CC=C(C)C)[C@H](O)C[C@@H](c1ccc(O)cc1)O2	49%	13%	37%	48%					
COc1cc2c(cc1CC=C(C)C)/C(=N/O)C[C@@H](c1ccc(O)cc1)O2	93%	81%	99%	80%	29.7 µM	11.4 µM	23.6 µM	31.6 µM	
C#CCOc1ccc([C@@H]2CC(=O)c3cc(CC=C(C)C)c(OC)cc3O2)cc1	68%	52%	75%	53%					
COc1ccc([C@@H]2C/C(=N/OCc3cn(-c4cccc(CO)c4)nn3)c3cc(CC=C(C)C)c(OC)cc3O2)cc1	42%	34%	27%	43%					
COc1cc(O)c(C(=O)/C=C/c2ccc(O)cc2)cc1CC=C(C)C	73%	44%	63%	68%					
COc1cc2c(cc1CC=C(C)C)C(=O)C[C@@H](c1ccc(Oc3cccc([N+](=O)[O-])c3)cc1)O2	53%	21%	46%	37%					
COc1ccc([C@@H]2C/C(=N/OCc3cn(-c4cccnc4Cl)nn3)c3cc(CC=C(C)C)c(OC)cc3O2)cc1	35%	44%	47%	58%					
COc1cc2c(cc1CC=C(C)C)/C(=N/NC(N)=O)C[C@@H](c1ccc(O)cc1)O2	93%	67%	87%	77%	24.3 µM	25.3 µM	19.5 µM	27.7 µM	
COc1cc2c(cc1CC1OC1(C)C)C(=O)C[C@@H](c1ccc(O)cc1)O2 (stereo not given in full)	98%	92%	97%	79%	29 µM	29.8 µM	30.9 µM	27.4 µM	
C#CCO/N=C1/C[C@@H](c2ccc(OC)cc2)Oc2cc(OC)c(CC=C(C)C)cc21	61%	41%	65%	64%					
CCCOc1ccc([C@@H]2CC(=O)c3cc(CC=C(C)C)c(OC)cc3O2)cc1	60%	54%	63%	43%					
COc1ccc([C@@H]2C/C(=N/OCc3cn(-c4ccc(Cl)cc4C)nn3)c3cc(CC=C(C)C)c(OC)cc3O2)cc1	37%	49%	20%	35%					
COc1cc2c(cc1CC=C(C)C)C(=O)C[C@@H](c1ccc(OC(=O)c3ccc([N+](=O)[O-])cc3)cc1)O2									0.43 µM
CCCCOc1ccc([C@@H]2CC(=O)c3cc(CC=C(C)C)c(OC)cc3O2)cc1	57%	48%	60%	37%					
COc1ccc([C@@H]2C/C(=N/OCc3cn(-c4ccccc4CO)nn3)c3cc(CC=C(C)C)c(OC)cc3O2)cc1	100%	100%	100%	100%	29.9 µM	30.7 µM	23.4 µM	26.6 µM	
COc1ccc([C@@H]2CC(=O)c3cc(CC=C(C)C)c(OC)cc3O2)cc1	65%	58%	68%	45%					
COc1cc2c(cc1CC=C(C)C)C(=O)C[C@@H](c1ccc(Oc3ccccc3)cc1)O2	69%	53%	76%	46%					
COc1ccc([C@@H]2C/C(=N/OCc3cn(-c4ccc(C#N)cc4)nn3)c3cc(CC=C(C)C)c(OC)cc3O2)cc1	40%	50%	50%	42%					
COc1ccc([C@@H]2C/C(=N/OCc3cn(-c4ccc(C(=O)c5ccccc5)cc4)nn3)c3cc(CC=C(C)C)c(OC)cc3O2)cc1	41%	40%	52%	34%					
COc1cc2c(cc1CC=C(C)C)C(=O)C[C@@H](c1ccc(OC(C)=O)cc1)O2									0.78 µM
CCOc1ccc([C@@H]2CC(=O)c3cc(CC=C(C)C)c(OC)cc3O2)cc1	57%	60%	65%	37%					
COc1ccc([C@@H]2C/C(=N/O)c3cc(CC=C(C)C)c(OC)cc3O2)cc1	63%	45%	47%	66%					
